Paper PMC3925341 (Journal of medicinal chemistry, 2013)
Entries after “also recorded” stand apart in the source; their conditions may differ. One block for each compound: values may come before it.

Tests used:
[1] = molecular target: TAMRA-(CUG)6; assay: Steady state fluorescence titration of 5'-TAMRA-; assay type: binding; settings: for KD: TAMRA-(CUG)6, 1X PBS; for fold decrease in KD compared to 2 (fold greater affinity to (CUG)6): relative to monomeric ligand 2
Outline: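 TAMRA-(CUG)6 was titrated with increasing test compound in 1X PBS, with excitation at 560 nm and emission at 590 nm. Normalized fluorescence intensities were fitted to a binding equation with Fmax and F0 to give KD. Mean ± s.d. of three independent experiments.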

[2] = tested on: (CUG)12·MBNL1; assay: SPR-based inhibition of the MBNL1·; assay type: biochemical; settings: relative to monomeric ligand 2
Outline: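 Biotinylated (CUG)12 was immobilized on a streptavidin SPR chip, with Tween-20 and excess competitor tRNA, in 1X PBS. The chip was preincubated with test compound to steady-state RU over 150 s. MBNL1 (0.65 μM) was then injected with compound held at the same concentration. Maximum RU at 150 s was converted to % (CUG)12 bound, normalized to no compound, and fitted dose-response for apparent IC50. Normalized IC50 = IC50 divided by the number of binding modules. Bivalent effect = normalized IC50 of monomer reference divided by that of dimer. Three experiments.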

[3] = tested on: CUG repeat; settings: cited from earlier work
[4] = tested on: DM1 cell model (HeLa cells); settings: cited from earlier work
[5] = tested on: CUG^exp foci in DM1 cell model (HeLa cells transfected with DMPK-CTG960); assay: FISH study of; assay type: cell-based; settings: 36 h
[6] = tested on: DM1 cell model (HeLa cells); assay: Cellular and nuclear penetration by acridine fluorescence; assay type: cell-based; settings: monitored by inherent acridine fluorescence
Outline: (§1)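 Live-cell time-lapse confocal imaging of HeLa cells co-transfected with a DMPK-CTG960 minigene plasmid and a GFP-MBNL1 plasmid. Test compound at 50 μM final. Images were taken just before addition and at 3, 6 and 10 h. Cells were relocated on a gridded dish by DIC. Compound uptake was followed by its acridine fluorescence, and foci by GFP-MBNL1. Untreated cells served as control. Z-stacks of 1 μm slices were taken at 10 h.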

[7] = Solubility in buffer / water
[8] = tested on: HeLa cells; assay: Sulforhodamine B cytotoxicity assay; assay type: cell-based; settings: concentrations up to 75 μM, 24 h
[9] = tested on: MBNL1 foci in live DM1 cell model (HeLa cells, DMPK-CTG960 and GFP-MBNL1); assay: Time-lapse confocal microscopy of MBNL1 foci in live DM1 model cells; assay type: cell-based; settings: 50 μM, over 10 h
Outline: as §1

[10] = tested on: (CUG)12; assay: Optical melting; assay type: binding; settings: 11 versus 7, same number of linker atoms
[11] = 20, 35 and 50 μM (any concentration)

- KD [1]: close to the monomeric ligand 2
Compound: Nc1nc(N)nc(NCCCCNc2c3ccccc3nc3ccc(C(=O)NCCOCCOCCNC(=O)c4ccc5nc6ccccc6c(NCCCCNc6nc(N)nc(N)n6)c5c4)cc23)n1 [Ligand 7]
- bivalent effect (ratio of normalized IC50 of 2 to that of the dimeric ligand) [2]: 8

Compound: Nc1nc(N)nc(NCCCCNc2c3ccccc3nc3ccc(C(=O)NCCOCCOCCOCCOCCOCCNC(=O)c4ccc5nc6ccccc6c(NCCCCNc6nc(N)nc(N)n6)c5c4)cc23)n1 [Ligand 13]
- bivalent effect (ratio of normalized IC50 of 2 to that of the dimeric ligand) [2]: 3

Compound: COc1ccc2nc3cc(Cl)ccc3c(NCCCCNc3nc(N)nc(N)n3)c2c1 [Ligand 1]
- selectivity for CUG repeat relative to a random duplex [3]: over 50 fold
- cell permeability [4]: poor cell permeability

Compound: NCCCNCCCCNCCCN [spermine, Spermine, reference compound]
- (CUG)960 foci dispersion [5, 11]: no significant foci dispersion

- cellular and nuclear penetration [6]: cell-permeable and nucleus-permeable
- Solubility in the buffer used for optical melting (Solution) ([7]; N.S. = not sufficiently soluble): not fully soluble
Compound: Nc1nc(N)nc(NCCCCNc2c3ccccc3nc3ccc(C(=O)NCCCNCCCCCCCCNCCCNC(=O)c4ccc5nc6ccccc6c(NCCCCNc6nc(N)nc(N)n6)c5c4)cc23)n1 [Ligand 5]
- (CUG)960 foci dispersion [5, 11]: no significant foci dispersion

Compound: Nc1nc(N)nc(NCCCCNc2c3ccccc3nc3c(C(=O)NCCOCCOCCOCCOCCOCCNC(=O)c4cccc5c(NCCCCNc6nc(N)nc(N)n6)c6ccccc6nc45)cccc23)n1 [Ligand 8]
- bivalent effect (ratio of normalized IC50 of 2 to that of the dimeric ligand) [2]: 4

- fold decrease in KD compared to 2 (fold greater affinity to (CUG)6) [1]: 206 fold
- Aqueous solubility [7]: aqueous-soluble
Compound: Nc1nc(N)nc(NCCCCNc2c3ccccc3nc3c(C(=O)NCCCNCCCNCCCNC(=O)c4cccc5c(NCCCCNc6nc(N)nc(N)n6)c6ccccc6nc45)cccc23)n1 [Ligand 9]
- fold tighter binder than 10 ([1]; 9 versus 10): 10 fold
- bivalent effect (ratio of normalized IC50 of 2 to that of the dimeric ligand) [2]: 133
- fold greater inhibition potency than 2 in inhibiting formation of the (CUG)12·MBNL1 complex [2]: 266 fold
- cytotoxicity [8]: less than 20%
- cellular and nuclear penetration [6]: both cell- and nucleus-permeable; also recorded: penetrate the cellular and nuclear membrane
- (CUG)960 foci dispersion ([5]; 20 μM, p-value < 0.009): partial foci dispersion
- (CUG)960 foci dispersion ([5]; 35 μM, p-value < 0.009): partial foci dispersion
- (CUG)960 foci dispersion ([5]; 50 μM): full foci dispersion
- MBNL1 foci dispersion in live cells [9]: almost complete dispersion; also recorded: gradually dispersing over time; also recorded: almost all the foci are dispersed; also recorded: gradual MBNL1 foci dispersion

- KD [1]: close to the monomeric ligand 2
Compound: Nc1nc(N)nc(NCCCCNc2c3ccccc3nc3ccc(C(=O)NCCCOCCOCCOCCCNC(=O)c4ccc5nc6ccccc6c(NCCCCNc6nc(N)nc(N)n6)c5c4)cc23)n1 [Ligand 12]
- bivalent effect (ratio of normalized IC50 of 2 to that of the dimeric ligand) [2]: 5

Compound: CNC(=O)c1ccc2nc3ccccc3c(NCCCCNc3nc(N)nc(N)n3)c2c1 [Ligand 2]
- cytotoxicity [8]: less than 20%
- (CUG)960 foci dispersion [5, 11]: no significant foci dispersion

- fold decrease in KD compared to 2 (fold greater affinity to (CUG)6) [1]: 14 fold
Compound: Nc1nc(N)nc(NCCCCNc2c3ccccc3nc3c(C(=O)NCCNCCNCCNC(=O)c4cccc5c(NCCCCNc6nc(N)nc(N)n6)c6ccccc6nc45)cccc23)n1 [Ligand 11]
- fold higher ΔTm value than 7 [10]: > 3 fold
- bivalent effect (ratio of normalized IC50 of 2 to that of the dimeric ligand) [2]: 29
- (CUG)960 foci dispersion [5, 11]: no significant foci dispersion

- fold decrease in KD compared to 2 (fold greater affinity to (CUG)6) [1]: 17 fold
Compound: Nc1nc(N)nc(NCCCCNc2c3ccccc3nc3c(C(=O)NCCNCCNCCNCCNC(=O)c4cccc5c(NCCCCNc6nc(N)nc(N)n6)c6ccccc6nc45)cccc23)n1 [Ligand 10]
- bivalent effect (ratio of normalized IC50 of 2 to that of the dimeric ligand) [2]: 24
